High-throughput results from PubChem BioAssay.
RAM network inh: inhibitors of the yeast RAM network; S. cerevisiae dse1pr::URA3 reporter, 5-FOA growth OD615, 2 d; analog-sensitive cbk1-as2 kinase mutant strain; inhibition, % at 50 µM; actives 1.8% (n = 190,000); AID 868;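 active means inhibition above a set limit, 3 SD over mean compound inhibition, cut at about 8.4% in these data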;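 further: 0% = DMSO-only wells with no growth and 100% = 10 µM 1-NA-PP1 full growth; inhibition rescues growth on 5-FOA so higher OD means more RAM inhibition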
ABCB1 block: blocks JC-1 efflux by human ABCB1 transporter | P08183 | CCRF-Adr cells, flow cytometry | inhibition, % at 6.6 µM | actives 0.067% (n = 190,000) | AID 1326; in the data active means inhibition above about 40%;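 further: 0% = vehicle and 100% = reference inhibitor; higher value means more JC-1 retained so stronger ABCB1 efflux block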
ABCG2 inh: blocks JC-1 efflux by human ABCG2 transporter. Q9UNQ0. IgMXP3 cells, flow cytometry. inhibition, % at 6.6 µM. actives 0.1% (n = 190,000);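 active means inhibition above 80%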;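 further: 0% = DMSO and 100% = nicardipine control wells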
Target sequence (Q9UNQ0 whole entry, looked up): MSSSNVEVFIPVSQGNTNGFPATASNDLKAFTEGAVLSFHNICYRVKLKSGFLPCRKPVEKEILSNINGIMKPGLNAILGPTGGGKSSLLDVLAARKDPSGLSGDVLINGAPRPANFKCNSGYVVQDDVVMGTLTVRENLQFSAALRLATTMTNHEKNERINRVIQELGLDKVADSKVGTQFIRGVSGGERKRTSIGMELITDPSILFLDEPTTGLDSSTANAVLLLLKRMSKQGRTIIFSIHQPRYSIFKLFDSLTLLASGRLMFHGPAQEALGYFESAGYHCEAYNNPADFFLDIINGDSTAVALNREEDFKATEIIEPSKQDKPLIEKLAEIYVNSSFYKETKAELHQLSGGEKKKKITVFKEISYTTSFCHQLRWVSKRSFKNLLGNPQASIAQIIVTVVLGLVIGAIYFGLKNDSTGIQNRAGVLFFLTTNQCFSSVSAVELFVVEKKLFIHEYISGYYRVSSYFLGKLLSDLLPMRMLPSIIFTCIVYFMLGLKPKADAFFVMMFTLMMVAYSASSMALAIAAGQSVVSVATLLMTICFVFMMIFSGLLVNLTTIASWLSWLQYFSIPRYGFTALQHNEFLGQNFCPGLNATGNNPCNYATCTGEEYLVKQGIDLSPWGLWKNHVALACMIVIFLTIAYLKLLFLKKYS
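Test system: IgMXP3 (ABCG2) plus far-red-tagged CCRF-Adr (ABCB1) cells. Reagent: JC-1 dye as substrate. Timing: 10 min exposure at 25 °C with rotation, no wash. Measured by: flow cytometric JC-1 green MFI at 530 nm. Read-out: percent efflux inhibition, scaled nicardipine 100% to DMSO 0%. Control set: nicardipine and DMSO wells.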
WT yeast gro inh: growth inhibition of WT yeast, mitochondrial fusion screen; inhibition, % at 10 µM; mitochondrial fusion phenotypic screen, WT strain; AID 1362; actives 2.1% (n = 190,000); in the data active means inhibition above about 58%; tested in S. cerevisiae
L major viab: inhibitors of Leishmania major promastigote growth; Leishmania major promastigotes, resazurin fluorescence viability; inhibition, % at 10 µM; actives 9% (n = 200,000); AID 1063; in the data active means inhibition above about 50%;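 further: promastigotes grown with compound for 44 hours at 28 °C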
Active calls of the source: *; x = no result given. The list is not random: actives were taken first. Their share in the collection is about 12%.

SMILES | RAM network inh | ABCB1 block | ABCG2 inh | WT yeast gro inh | L major viab
O=C(Nc1nc(-c2ccccc2)cs1)c1ccc(S(=O)(=O)N2CCc3ccccc32)cc1 | 2.6 | 0.2 | 1.0 | 18.0 | 98.7*
CC(C)C(=O)Nc1cccc(S(=O)(=O)c2cccc(NC(=O)C(C)C)c2)c1 | 0.5 | 0.5 | 0.0 | -4.8 | 65.9*
CN(C)CCCN1C(=O)c2cccc3c(Br)ccc(c23)C1=O | 0.5 | 0.9 | 7.0 | 18.9 | 99.6*
c1ccc(-c2ccccc2OCCCN2CCCCC2)cc1 | -0.4 | 0.5 | 4.3 | -11.2 | 95.0*
CCOc1ccc2nc3sc(C(=O)N4CCOCC4)c(N)c3cc2c1 | 2.8 | 0.0 | 0.5 | -1.1 | 92.9*
c1coc(CNc2c3c(nc4ccccc24)CCC3)c1 | -0.2 | 0.0 | 29.1 | 4.1 | 88.4*
Cc1ccc(NC(=O)c2cc(C)n(-c3ccccc3)c2C)cc1 | 3.0 | -0.1 | 71.0 | 40.7 | 0.2
Cc1ccc(NC(=S)N2CCN(C(=O)C3CCCO3)CC2)c(C)c1 (configuration not stated) | 0.0 | 0.3 | 2.5 | 11.1 | -4.3
CCOC(=O)C1CCN(Cc2cnc(Oc3ccc(N)cc3)s2)CC1 | 1.5 | -4.4 | -7.3 | -2.0 | 84.4*
O=C(/C=C/c1ccc(Cl)cc1)N(Cc1ccccc1)C1CCS(=O)(=O)C1 (configuration not stated) | 0.9 | 1.4 | 31.6 | 12.4 | 3.2
CC(C)CC(NC(=O)c1ccc(Cl)cc1)C(=O)O (configuration not stated) | 1.4 | -0.4 | -1.1 | 0.3 | 84.0*
Cc1ccc(CNCC(=O)Nc2cccc(S(=O)(=O)NC3=NCCCCC3)c2)cc1 | 2.5 | 0.6 | 7.5 | -5.3 | -1.1
O=C(Nc1cc(S(=O)(=O)N2CCCCC2)ccc1O)c1ccccc1NS(=O)(=O)c1ccc(F)cc1 | 6.8 | 0.2 | 0.4 | -3.9 | -8.7
Cc1c(C(=O)NC(C(C)C)C(C)C)cccc1[N+](=O)[O-] | 1.9 | 0.7 | 5.2 | -5.5 | 11.7
COc1ccc(CCNC(=O)Cn2cc(C(F)(F)F)cc(Cl)c2=O)cc1OC | 4.3 | 0.4 | 2.8 | -16.5 | -4.6
O=C(Nc1ccccc1N1CCOCC1)c1ccccc1NS(=O)(=O)c1ccc(F)c(F)c1 | 3.2 | 1.6 | 3.8 | 11.6 | 2.4
COc1ccc2c(c1)[nH]c1c(=O)n(CCCN3CCOCC3)cnc12 | 0.7 | 1.0 | 3.8 | -2.0 | 1.1
COc1cc2cc(CN(CCc3ccccc3C)C(=S)NCCCN(C)C)c(=O)[nH]c2cc1OC | 0.3 | -0.3 | 13.7 | -8.1 | 78.1*
O=C(Nc1nc(-c2ccccc2)cs1)C1CCCN(S(=O)(=O)c2ccccc2)C1 (configuration not stated) | 5.1 | 0.4 | 1.3 | -1.0 | 45.3
O=C(CCCN1C(=O)/C(=C/c2cccs2)SC1=S)Nc1cccnc1 | 1.8 | 1.3 | 3.6 | 8.2 | -3.6
Cc1cccc(NS(=O)(=O)c2cc(C(=O)N3CCOCC3)ccc2Cl)c1 | 0.9 | 0.3 | 4.3 | 7.5 | -7.7
CCOC(=O)N1CCN(Cc2cn[nH]c2-c2cc3ccccc3o2)CC1 | 1.6 | 0.7 | 2.8 | -14.3 | -4.7
S=C(NCC1CCCO1)N1CCN(c2nc(-c3ccccc3)cs2)CC1 (configuration not stated) | -0.4 | 0.6 | 5.3 | 5.4 | 0.9
Cc1cc(O)ccc1N1C(=O)c2cccc3cc([N+](=O)[O-])cc(c23)C1=O | 7.1 | 0.7 | 2.1 | -1.5 | 87.8*
O=C(Nc1ccncc1)C1c2ccccc2Oc2ccccc21 | 0.0 | 0.4 | 1.5 | 3.9 | 23.5
SMILES | RAM network inh | ABCB1 block | ABCG2 inh | WT yeast gro inh | L major viab
CC(=O)Nc1ccc(CN2CCN(Cc3ccc(C)cc3)C(CCO)C2)cc1 (configuration not stated) | 0.4 | 0.0 | 0.3 | 5.4 | -2.6
COc1cc(OC)c(C2=Nc3ccc(Br)cc3C(c3ccccc3)N2CC(=O)NN)cc1OC (configuration not stated) | -0.9 | 11.0 | 3.4 | 8.6 | 4.3
COc1ccc(N2C(=O)CC2(C#N)c2ccc(OCc3ccccc3)cc2)cc1 (configuration not stated) | 10.7* | 1.2 | 11.9 | -5.6 | 68.2*
Cc1ccc(C(=O)NCc2ccc(N3CCN(C(=O)OC(C)(C)C)CC3)cc2)cc1 | 1.6 | 1.4 | 6.5 | 60.6* | 2.0
Cc1ccn2c(NC3CCCC3)c(-c3ccccn3)nc2c1 | 0.3 | 1.2 | 17.6 | 76.5* | 100.6*
CS(=O)(=O)c1ccc(C(=O)OCC(=O)NC(=O)C2CCCCC2)cc1[N+](=O)[O-] | 2.3 | 3.9 | 29.0 | -14.5 | -2.7
CC(NC(=O)CCCCCN1C(=O)c2ccccc2C1=O)c1ccc2c(c1)CCCC2 (configuration not stated) | 9.1* | -0.2 | 4.0 | 24.9 | 34.4
Cn1c(SCC(=O)c2c(N)n(C)c(=O)n(C)c2=O)nnc1-c1ccccc1 | 3.1 | -0.2 | -2.6 | -6.7 | 66.2*
c1ccn2cc(C34CC5CC(CC(C5)C3)C4)nc2c1 | 3.0 | 0.9 | 3.0 | 24.7 | 33.2
O=C1N=C(N2CCc3ccccc3C2)S/C1=C\c1cccc(O)c1 | 7.5 | 1.9 | 43.0 | -11.9 | 2.0
Cc1[nH][nH]c(=O)c1C(c1ccc(-c2ccc(F)cc2)o1)c1c(C)[nH][nH]c1=O | -0.9 | 0.6 | 3.9 | 20.7 | 99.4*
C=CCn1c(C)cc(C(=O)CSc2nnc(Cc3ccccc3)o2)c1C | 9.8* | 0.4 | 2.3 | 11.2 | -3.6
CCn1c(Cc2ccccc2)nnc1SCc1ccc([N+](=O)[O-])cc1 | 3.3 | 0.9 | 2.7 | 4.5 | -3.4
CCn1cc(C(=O)N2CCN(c3ccc(C(C)=O)cc3)CC2)c2cc(OC)c(OC)cc2c1=O | 2.0 | 0.7 | 4.4 | 7.2 | 5.1
Cc1cc(C(=O)CSc2nnc(Cc3ccccc3)o2)c(C)n1Cc1ccc2c(c1)OCO2 | 6.8 | 0.0 | 1.4 | 0.6 | -0.1
CCOc1ccc(S(=O)(=O)N/N=C(\C)C2CCCCC2)cc1 | 1.4 | 0.4 | -8.0 | 10.8 | 54.9*
CCOc1cc(CNCCCN2CCOCC2)cc(Br)c1OCC(=O)Nc1cccc(C(F)(F)F)c1 | 0.7 | 1.0 | 4.5 | -4.1 | 100.6*
O=C(Nn1nnnc1Nc1ccccc1)C12CC3CC(CC(C3)C1)C2 | 1.6 | 0.1 | -0.2 | 12.9 | -8.6
COc1cccc(NC(=S)N2CCn3cccc3C2c2cccnc2)c1 (configuration not stated) | 0.1 | -2.5 | -11.8 | 7.5 | 88.0*
COCCNC(=S)N1CCN(S(C)(=O)=O)CC1 | -0.1 | 0.9 | 3.6 | 23.8 | -4.7
CCc1ccc(N2C(=O)CC(N(CC3CCCO3)C(=O)/C=C/C(=O)O)C2=O)cc1 (configuration not stated) | -0.9 | 1.4 | 10.4 | -4.2 | -1.7
COc1ccc(CNC(=O)C(c2ccncc2)N(C(=O)Cc2cccs2)c2ccccc2)cc1 (configuration not stated) | 6.7 | -0.2 | -4.2 | -2.2 | 7.8
COc1cccc(-n2c(=O)[nH]cc(C(=O)Nc3ccc4c(c3)OCCO4)c2=O)c1 | 8.8* | 0.2 | 1.7 | 11.0 | -5.8
COc1ccc(C(=O)C(CCCCC(CN(C)C)C(=O)c2ccc(OC)cc2)CN(C)C)cc1 (configuration not stated) | 1.3 | -0.1 | 0.8 | -5.4 | 100.5*
COc1ccc(N(CC(=O)N2CCC(Cc3ccccc3)CC2)S(C)(=O)=O)cc1 | 1.7 | 0.2 | -0.1 | 29.8 | -3.9
